Rev-RRE block – HIV Rev-RRE protein-RNA interaction inhibition; P05866; Rev peptide-RRE RNA binding, FRET; inhibition, % at 8 µM; 97,000 compounds, 0.79% hits;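 active means inhibition above the screen-wide mean plus 3 SD, cut at about 35% in these data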
Target sequence (P05866 whole entry, looked up): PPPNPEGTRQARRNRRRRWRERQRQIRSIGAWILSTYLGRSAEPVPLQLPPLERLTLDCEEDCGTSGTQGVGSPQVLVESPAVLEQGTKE
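Assay system: Rev peptide and RRE RNA, both fluorescently labelled; times: 5 min preincubation and 15 min binding, 25 °C; detection: FRET, ex 480 nm, em 540 and 671 nm; read-out basis: % inhibition from 671/540 nm acceptor-to-donor ratio, scaled between controls; benchmarks: DMSO low control, neomycin B high control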
PLK1 inh – blocks human PLK1 kinase activity; recombinant PLK1 kinase, TR-FRET peptide phosphorylation; inhibition, % at 10 µM; 97,000 compounds, 0.53% hits; AID 619;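 active means inhibition of 50% or more in the single-concentration screen; inactive means inhibition below 50%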
Plk1 PBD FP – blocks phosphopeptide binding to human Plk1 polo box domain. P53350. Plk1 PBD phosphopeptide binding, fluorescence polarization. inhibition, %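 (tested at about 20 µM)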. 97,000 compounds, 0.13% hits. AID 693; in the data active means inhibition above about 34%, passing the limit was not always enough
LYP inh 2 – blocks human PTPN22 phosphatase activity; recombinant LYP catalytic domain, DiFMUP fluorescence; inhibition, % at 2 µM; 96,000 compounds, 0.21% hits; AID 640;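 active means inhibition at 2 µM at or above a set limit, the screen mean plus 3 SD, cut at about 24% in these data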
EphB4 antag – EphB4-ephrin-B2 interaction antagonism. P54760. EphB4 LBD / TNYL-RAW-Alexa532 peptide, fluorescence polarization. 97,000 compounds, 0.15% hits. inhibition, % at 7 µM;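 active means inhibition above the screen-wide mean inhibition plus 3 SD, cut at about 15% in these data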
PTPN22 act – LYP (human) phosphatase activation. Q9Y2R2. recombinant LYP, DiFMUP fluorescence; 0 = plate median, 100 = signal doubled. activation, % at 2 µM. 96,000 compounds, 0.11% hits. AID 697;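 active means activation at 2 µM above a set limit, the mean plus 5 SD, cut at about 37% in these data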
Of the large screens only hits and unclear results are named; the others gave an inactive call; [ ] = another dose, or the depositor's remark. Compounds with a hit are over-represented: about 2% of the library has one in this group of screens.

Cc1cccc(N2C(=O)CC(N3CCC(c4nc5ccccc5[nH]4)CC3)C2=O)c1 (stereo not given)	none
CCCCCCC1C(C#N)=C(N)OC2=C1C(=O)CCC2 (stereo not given)	none
COCCNC(=O)c1c(N)n(CCC2=CCCCC2)c2nc3ccccc3nc12	Rev-RRE block 56
O=C(NCCc1c[nH]c2ccccc12)C(F)(F)C(F)F	none
COC(=O)c1ccc(C2/C(=C(/O)c3ccc(OC)cc3)C(=O)C(=O)N2CC2CCCO2)cc1 (stereo not given)	none
O=C(N/N=C1/C(=O)c2cccc3cccc1c23)c1ccc(Cl)cc1	EphB4 antag 25
COc1ccccc1C(=O)N1CCN(c2ccccn2)CC1	none
O=C(CSc1nnc(CN2CCOCC2)n1-c1ccc(Cl)cc1)Nc1cc(Cl)ccc1O	none
C=CCn1c(SCC(=O)NCc2ccco2)nc2sc3c(c2c1=O)CCCC3	none
CC(C)(C)NC(=O)CC(c1ccccc1)c1ccccc1O (stereo not given)	none
CCOC(=O)C1CCN(c2nc3ccccc3nc2C(C#N)C(=O)OC(C)C)CC1 (stereo not given)	none
O=C(NCCCO)Nc1ccc2nc(-c3ccco3)c(-c3ccco3)nc2c1	PLK1 inh 52
c1ccc(-c2cn3nc(-c4ccccc4)c(-c4ccccc4)nc3n2)cc1	Rev-RRE block 98[fluorescence artefact?]
O=[N+]([O-])c1ccc(N2N=C(c3ccco3)CC2c2ccccc2)cc1 (stereo not given)	Rev-RRE block 76[fluorescence artefact?]
CCOC(=O)c1ccc(NCn2c(=O)oc3ccccc32)cc1	Rev-RRE block 55
O=C1C2C3CCCC3=C3CCCC3C2C(=O)N1c1cccc(Cl)c1 (stereo not given)	none
O=c1/c(=C\c2ccc(O)cc2)sc2n1C(c1ccccc1)C(c1ccccc1)=NN=2 (stereo not given)	Rev-RRE block 41
CCN(CC)CCCn1c(C)cc2c(c1=O)C(c1cc(OC)c(OC)cc1OC)C(C#N)=C(N)O2 (stereo not given)	none
Cc1ccsc1C1C2=C(CC(C)(C)CC2=O)Nc2ncnn21 (stereo not given)	none
COCc1cc(C)nc(SCC(=O)Nc2cccc(C)c2C)c1C#N	none
CC1CC(=O)NN=C1c1ccc(N(C)C)c([N+](=O)[O-])c1 (stereo not given)	none
COc1ccc(C(=O)c2ccc(OC)c3cccc(O)c23)cc1OC	none
O=C(Nc1ccc(Cl)cc1)c1ccncc1	none
COC(=O)c1ccc2c(c1)C(C)(C)C(/C=C/c1ccc(OC)c(OC)c1OC)=[N+]2C	none
Cc1cccc2c(C(=O)O)c3c(nc12)CCCCC3	EphB4 antag 17
CCOC(=O)c1ccc(NC(=S)NCC(O)c2ccccc2)cc1 (stereo not given)	EphB4 antag 17
CCC(=O)Nc1sc2c(c1C(N)=O)CCC2	none
CN1CCc2c(sc(/N=C/c3cccs3)c2C(N)=O)C1	Rev-RRE block 81
FC(F)(F)c1cccc(-n2cccc2/C=N/n2cnnc2)c1	none
COc1ccc(S(=O)(=O)N2CC3CCCN3c3cc(C(F)(F)F)ccc32)cc1 (stereo not given)	LYP inh 2 25
CSc1nsc(/C=C/Nc2ccc(Cl)cc2)c1C#N	Rev-RRE block 42
COCCn1c(SCc2ccc(C(=O)OC)o2)nnc1-c1c[nH]c2ccccc12	PLK1 inh 59 (no result: LYP inh 2, PTPN22 act)
c1ccc2[nH]c(SCc3cscn3)nc2c1	none
COc1ccc(Nc2c3c(c(C#N)c4nc5ccccc5n24)CCC3)cc1	none
CCOC(=O)c1sc2nc(C)c3c(c2c1N)CC(C)(C)OC3	EphB4 antag 15
Cc1sc2nc(CSc3nnc(Cc4cccs4)n3C3CCCCC3)[nH]c(=O)c2c1C	Rev-RRE block 56
O=C(O)CCCNc1cc(N2CCC3(CC2)OCCO3)c2noc3c2c1C(=O)c1ccccc1-3	Rev-RRE block 122[fluorescence artefact?]
CCNS(=O)(=O)c1ccc(NS(=O)(=O)c2cc(C)ccc2C)cc1	none
CC(C)C(CCNC(=O)CN1C(=O)c2ccccc2C1=O)c1ccco1 (stereo not given)	none
CC(C)c1ccc(C2CC(=O)N3CN(C)CSC3=C2C#N)cc1 (stereo not given)	none
CCCCOc1[nH]c2nc(-c3ccco3)n(Cc3ccco3)c(=N)c2c1C#N	Rev-RRE block 55
C#CCn1c(=NC(=O)CN2C(=O)CCC2=O)sc2cccc(C)c21	PLK1 inh 62 (no result: LYP inh 2, PTPN22 act)
Cc1cc(SCC(=O)N/N=C/c2ccc(O)c(O)c2O)c(C)cc1Br	LYP inh 2 57
CCOC(=O)CSc1nnc(-c2c[nH]c3ccccc23)n1CC	PLK1 inh 68 (no result: LYP inh 2, PTPN22 act)
CCCCNCc1cc(Br)c(OCc2cccs2)c(OC)c1	none
COc1cc(N2CCCC2)c(OC)cc1/C=C(/C#N)c1cccc(F)c1	Rev-RRE block 117[fluorescence artefact?]
CCn1c(O)c(/C=N/N=C/c2ccccc2)c2ccc(C3=NNC(=O)CC3)cc21	Rev-RRE block 57
O=C(c1ccc(Cl)cc1)C1C2C(=O)N(c3ccccc3)C(=O)C2C2CCCN21 (stereo not given)	Rev-RRE block 58
COc1ccc(C2C=C(c3ccccc3)Nc3nc(NC(C)=O)nn32)cc1 (stereo not given)	Rev-RRE block 42
O=C(Nc1cccc(Cl)c1Cl)c1ccncc1	PLK1 inh 54
CCOC(=O)N1CCN(C(=O)CS(=O)Cc2nc(-c3ccc(C)cc3)oc2C)CC1 (stereo not given)	none
COc1ccc(C)cc1NC(=O)c1cc2ccccc2o1	none
Cc1noc(C)c1COC(=O)COc1ccc2c(C)cc(=O)oc2c1	none
N#C/C(=C/c1ccc(N2CCCCCC2)o1)c1cccc(F)c1	Rev-RRE block 105[fluorescence artefact?]
CCOC(=O)C1=C(C)NC(=O)NC1c1ccc(C)o1 (stereo not given)	PLK1 inh 69 (no result: LYP inh 2, PTPN22 act)
Cc1cc(C)c2c(=O)[nH]c(SCC(=O)N3CCCCC3)nc2n1	none
COc1cc(/C=N/c2oc(-c3ccccc3)cc2C#N)ccc1O	Rev-RRE block 40
Cc1ccc(CCNC(=O)CS(=O)Cc2nc(-c3cccc(C)c3)oc2C)cc1 (stereo not given)	PLK1 inh 62 (no result: LYP inh 2, PTPN22 act)
Cc1cc(Oc2ccccc2)nc(SCC(=O)Nc2ccc(Cl)cc2Cl)n1	none
COc1ccccc1N=c1sc2ccccc2n1C	none
CN(C)NC(=S)Nc1ccc2nc(-c3ccccn3)c(-c3ccccn3)nc2c1	none
CCSc1nnc(-c2sc3nnc(-c4ccccc4)c(-c4ccccc4)c3c2N)o1	Rev-RRE block 117[fluorescence artefact?]
CCOc1ccc(N=C2NC(=O)S/C2=C\c2ccc(N(C)C)cc2)cc1	Rev-RRE block 118[fluorescence artefact?]
O=C(COC(=O)c1cccnc1)c1ccc(Cl)cc1	none
O=c1oc2ccccc2cc1-c1nnc(NCc2ccco2)s1	Rev-RRE block 44
CCN(CC(=O)NC(=O)NC1CCCCC1)Cc1nc2ccccc2c(=O)[nH]1	LYP inh 2 25
